Experimental data taken from ChEMBL document CHEMBL5696442, “Discovery of type II inhibitors of TGFβ-activated kinase 1 (TAK1) and mitogen-activated protein kinase kinase kinase kinase 2 (MAP4K2)” (J Med Chem, 2015).
Calls of active or inactive are those of the source. The calls are words filed in the database; no cut-off is given here.

Key:
Format in all cases: cell-based
[1] = molecular target: T1, Serine/threonine-protein kinase Chk1 (Homo sapiens) (UniProt O14757); test: Inhibition of CHK1 Lys2 labeling site harbouring DIKPENLLLDER in human A-375 cells at 5 uM by KiNativ Profiling analysis relative to control
T1 sequence (whole entry): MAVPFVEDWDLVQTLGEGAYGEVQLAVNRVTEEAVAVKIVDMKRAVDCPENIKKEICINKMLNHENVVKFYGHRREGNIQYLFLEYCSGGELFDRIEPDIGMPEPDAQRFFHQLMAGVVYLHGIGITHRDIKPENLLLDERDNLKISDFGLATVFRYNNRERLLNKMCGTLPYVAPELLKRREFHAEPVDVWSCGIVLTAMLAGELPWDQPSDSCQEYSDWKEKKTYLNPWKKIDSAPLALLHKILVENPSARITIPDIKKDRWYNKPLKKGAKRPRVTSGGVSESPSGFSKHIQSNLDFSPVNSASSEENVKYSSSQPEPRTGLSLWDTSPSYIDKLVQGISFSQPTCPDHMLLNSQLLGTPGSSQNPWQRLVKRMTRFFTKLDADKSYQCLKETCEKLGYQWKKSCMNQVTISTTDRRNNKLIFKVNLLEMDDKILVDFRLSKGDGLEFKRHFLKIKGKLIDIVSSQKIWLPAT
Summary of the method: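 Live A375 melanoma cells were treated with compound at 5 or 0.5 μM. The cells were then lysed, and the lysates were labeled with a lysine-reactive ATP or ADP-biotin acyl probe (KiNativ). Inhibition is the compound's protection of each kinase labeling-site peptide from probe labeling, relative to untreated control.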

[2] = molecular target: T2, Interleukin-1 receptor-associated kinase 4 (Homo sapiens) (UniProt Q9NWZ3); test: Inhibition of IRAK4 Lys2 labeling site in human A-375 cells at 0.05 uM by KiNativ Profiling analysis relative to control
T2 sequence (whole entry): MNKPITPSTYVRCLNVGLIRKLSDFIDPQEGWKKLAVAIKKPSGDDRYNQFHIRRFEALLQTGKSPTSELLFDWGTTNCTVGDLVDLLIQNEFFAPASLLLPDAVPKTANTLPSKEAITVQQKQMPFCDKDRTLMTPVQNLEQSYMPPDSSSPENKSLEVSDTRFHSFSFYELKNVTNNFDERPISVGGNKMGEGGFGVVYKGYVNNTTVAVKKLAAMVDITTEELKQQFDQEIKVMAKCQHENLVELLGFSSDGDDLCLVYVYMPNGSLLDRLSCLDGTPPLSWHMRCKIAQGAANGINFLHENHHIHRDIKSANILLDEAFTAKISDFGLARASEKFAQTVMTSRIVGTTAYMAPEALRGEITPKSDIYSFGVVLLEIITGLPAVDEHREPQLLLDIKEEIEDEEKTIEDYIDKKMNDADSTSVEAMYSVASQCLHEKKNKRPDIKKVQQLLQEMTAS

[3] = molecular target: T3, Kinase suppressor of Ras 2 (Homo sapiens) (UniProt Q6VAB6); test: Inhibition of KSR2 ACT labeling site in human A-375 cells at 0.05 uM by KiNativ Profiling analysis relative to control
T3 sequence (whole entry): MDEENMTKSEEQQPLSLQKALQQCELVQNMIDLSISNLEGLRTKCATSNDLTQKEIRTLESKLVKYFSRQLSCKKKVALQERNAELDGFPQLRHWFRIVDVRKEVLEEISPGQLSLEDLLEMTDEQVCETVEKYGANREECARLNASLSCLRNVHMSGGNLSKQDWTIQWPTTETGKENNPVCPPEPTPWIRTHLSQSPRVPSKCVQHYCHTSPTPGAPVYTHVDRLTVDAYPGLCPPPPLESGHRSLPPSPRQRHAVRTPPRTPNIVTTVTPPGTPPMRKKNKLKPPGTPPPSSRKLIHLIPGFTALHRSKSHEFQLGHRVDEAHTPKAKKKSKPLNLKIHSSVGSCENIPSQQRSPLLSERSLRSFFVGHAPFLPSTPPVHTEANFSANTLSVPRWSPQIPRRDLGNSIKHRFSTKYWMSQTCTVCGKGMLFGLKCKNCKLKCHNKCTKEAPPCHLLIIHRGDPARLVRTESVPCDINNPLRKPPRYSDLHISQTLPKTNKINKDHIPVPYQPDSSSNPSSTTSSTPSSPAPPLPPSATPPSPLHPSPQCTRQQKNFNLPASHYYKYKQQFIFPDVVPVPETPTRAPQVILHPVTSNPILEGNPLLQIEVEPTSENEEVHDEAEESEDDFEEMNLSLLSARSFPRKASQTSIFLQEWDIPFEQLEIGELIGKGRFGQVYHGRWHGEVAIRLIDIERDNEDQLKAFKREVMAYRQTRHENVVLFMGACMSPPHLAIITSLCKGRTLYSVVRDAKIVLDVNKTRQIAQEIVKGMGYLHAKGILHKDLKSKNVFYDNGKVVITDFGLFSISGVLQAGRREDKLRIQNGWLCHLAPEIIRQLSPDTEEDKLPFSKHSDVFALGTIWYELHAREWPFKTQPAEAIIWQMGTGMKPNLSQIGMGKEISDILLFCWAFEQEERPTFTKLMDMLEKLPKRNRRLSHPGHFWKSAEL

[4] = molecular target: Mitogen-activated protein kinase kinase kinase 1 (Homo sapiens) (UniProt Q13233); test: Inhibition of MAP3K1 Lys2 labeling site in human A-375 cells at 0.05 uM by KiNativ Profiling analysis relative to control
Mitogen-activated protein kinase kinase kinase 1 (Homo sapiens), sequence (Q13233 whole entry): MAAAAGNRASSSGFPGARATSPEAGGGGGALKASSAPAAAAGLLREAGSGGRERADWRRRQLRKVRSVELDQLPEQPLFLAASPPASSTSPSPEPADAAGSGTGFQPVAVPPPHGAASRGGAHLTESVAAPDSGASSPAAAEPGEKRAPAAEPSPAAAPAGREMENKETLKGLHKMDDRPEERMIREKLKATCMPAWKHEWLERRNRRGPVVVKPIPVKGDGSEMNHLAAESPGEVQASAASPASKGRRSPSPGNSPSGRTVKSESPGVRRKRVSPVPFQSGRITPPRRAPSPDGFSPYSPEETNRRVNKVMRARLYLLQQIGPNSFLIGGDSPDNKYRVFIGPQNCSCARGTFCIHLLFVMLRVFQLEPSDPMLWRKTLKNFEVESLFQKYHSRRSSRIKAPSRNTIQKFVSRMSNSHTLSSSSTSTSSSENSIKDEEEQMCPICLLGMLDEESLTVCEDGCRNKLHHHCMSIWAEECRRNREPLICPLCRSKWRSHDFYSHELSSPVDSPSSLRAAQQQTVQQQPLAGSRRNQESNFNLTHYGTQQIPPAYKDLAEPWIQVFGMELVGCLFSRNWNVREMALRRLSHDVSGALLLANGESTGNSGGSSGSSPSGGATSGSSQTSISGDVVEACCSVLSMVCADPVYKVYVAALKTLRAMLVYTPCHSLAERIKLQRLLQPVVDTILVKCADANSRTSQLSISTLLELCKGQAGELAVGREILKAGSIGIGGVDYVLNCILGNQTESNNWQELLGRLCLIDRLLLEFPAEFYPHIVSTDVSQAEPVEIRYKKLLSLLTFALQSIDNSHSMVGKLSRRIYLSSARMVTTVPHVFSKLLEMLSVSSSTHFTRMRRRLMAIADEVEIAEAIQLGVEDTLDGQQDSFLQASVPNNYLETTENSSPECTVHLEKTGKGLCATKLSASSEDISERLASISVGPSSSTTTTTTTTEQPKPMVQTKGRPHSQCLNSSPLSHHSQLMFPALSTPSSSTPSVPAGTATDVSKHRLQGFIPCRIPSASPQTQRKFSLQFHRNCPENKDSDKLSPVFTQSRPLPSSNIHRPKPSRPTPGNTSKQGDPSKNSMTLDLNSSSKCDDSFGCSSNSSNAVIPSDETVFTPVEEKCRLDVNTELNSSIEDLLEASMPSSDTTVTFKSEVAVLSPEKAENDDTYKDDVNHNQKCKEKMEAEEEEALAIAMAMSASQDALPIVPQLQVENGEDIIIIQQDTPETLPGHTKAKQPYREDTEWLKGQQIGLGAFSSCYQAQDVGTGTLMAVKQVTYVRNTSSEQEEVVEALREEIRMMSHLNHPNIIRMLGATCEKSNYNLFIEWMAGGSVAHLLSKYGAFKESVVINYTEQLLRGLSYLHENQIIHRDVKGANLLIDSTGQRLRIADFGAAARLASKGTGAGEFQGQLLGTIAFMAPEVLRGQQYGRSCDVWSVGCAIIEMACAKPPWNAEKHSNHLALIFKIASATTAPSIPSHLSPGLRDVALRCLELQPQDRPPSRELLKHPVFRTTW

[5] = molecular target: Serine/threonine-protein kinase MARK2 (Homo sapiens) (UniProt Q7KZI7); test: Inhibition of MARK2 Lys2 labeling site harbouring FIVHRDLKAENLLLDADMNIK in human A-375 cells at 0.05 uM by KiNativ Profiling analysis relative to control
Serine/threonine-protein kinase MARK2 (Homo sapiens), sequence (Q7KZI7 whole entry): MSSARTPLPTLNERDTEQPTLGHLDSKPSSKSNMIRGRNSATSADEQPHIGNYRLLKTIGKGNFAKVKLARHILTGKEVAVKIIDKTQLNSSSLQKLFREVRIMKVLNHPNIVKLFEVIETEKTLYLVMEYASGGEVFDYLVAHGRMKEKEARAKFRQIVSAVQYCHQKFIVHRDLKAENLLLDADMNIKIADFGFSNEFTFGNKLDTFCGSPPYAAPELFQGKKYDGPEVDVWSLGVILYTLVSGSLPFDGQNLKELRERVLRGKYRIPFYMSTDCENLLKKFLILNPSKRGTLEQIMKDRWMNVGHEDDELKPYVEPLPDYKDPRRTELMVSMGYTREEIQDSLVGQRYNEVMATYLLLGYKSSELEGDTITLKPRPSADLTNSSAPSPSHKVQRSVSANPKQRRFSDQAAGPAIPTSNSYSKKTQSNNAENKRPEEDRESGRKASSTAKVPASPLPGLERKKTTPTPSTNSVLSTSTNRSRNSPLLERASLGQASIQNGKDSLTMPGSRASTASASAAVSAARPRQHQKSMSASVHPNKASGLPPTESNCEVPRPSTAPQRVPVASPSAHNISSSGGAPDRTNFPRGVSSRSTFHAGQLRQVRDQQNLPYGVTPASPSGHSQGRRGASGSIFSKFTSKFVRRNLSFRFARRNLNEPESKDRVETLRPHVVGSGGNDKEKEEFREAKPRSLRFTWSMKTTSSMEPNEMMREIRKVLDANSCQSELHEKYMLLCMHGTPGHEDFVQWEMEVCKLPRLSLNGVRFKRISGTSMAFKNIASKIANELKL

[6] = molecular target: Serine/threonine-protein kinase mTOR (Homo sapiens) (UniProt P42345); test: Inhibition of FRAP ATP labeling site in human Huh-7 cells at 1 uM by KiNativ Profiling analysis relative to control

Structure (SMILES)	inhibition [1] [%]	inhibition [2] [%]	inhibition [3] [%]	inhibition [4] [%]	inhibition [5] [%]	inhibition [6]
CCN1CCN(Cc2ccc(NC(=O)c3ccc(C)c(Oc4ccnc5[nH]ccc45)c3)cc2C(F)(F)F)CC1	40.1	6.9	37	16.8	11.3	inactive
CNc1cc(Oc2cc(C(=O)Nc3cc(N4CCN(C)CC4)cc(C(F)(F)F)c3)ccc2C)ncn1	–	–	–	–	–	26.5%
CCN1CCN(Cc2ccc(NC(=O)c3ccc(C)c(/C=C/c4cnc5[nH]ccc5c4OC)c3)cc2C(F)(F)F)CC1	-4.8	9.7	8.6	23.1	14.2	–
